In brackets after ≈: the same amount, converted by molar mass. Activity calls are given as the source filed them. The calls are words filed in the database; no cut-off is given here.
Experiments:
Assay type in all cases: functional
[1] = Antifungal activity against Candida viswanathii NBRC10321 at 400 ug/ml after 24 hrs by twofold serial dilution method
Method in brief: (§1)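 Compounds were first screened at a single concentration of 400 against each fungus. MIC values were then determined only for selected compounds.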

Saccharomyces cerevisiae = test: Antifungal activity against Saccharomyces cerevisiae X2180-1A after 24 hrs by twofold serial dilution method; method in brief: as §1
Aspergillus oryzae = test: Antifungal activity against Aspergillus oryzae 1-Murasaki-1 after 24 hrs by twofold serial dilution method; details: 1-Murasaki-1, 24 h; method in brief: as §1

SMILES | Activity [1] | MIC (Saccharomyces cerevisiae) [µg/mL] | MIC (Aspergillus oryzae) [µg/mL]
CCCCCCCCCCCCNC(=O)[C@H](CC(=O)N[C@H](CO)C(=O)N[C@H](Cc1ccc(O)cc1)C(=O)N[C@H](CC(N)=O)C(=O)NCC(=O)N[C@@H](CC(N)=O)C(=O)N[C@@H](CO)C(=O)O)NC(=O)[C@@H](N)CC(N)=O | inactive | – | –
CCCCCCCCCCCCNC(=O)[C@H]1CC(=O)N[C@H](CO)C(=O)N[C@H](Cc2ccc(O)cc2)C(=O)N[C@H](CC(N)=O)C(=O)NCC(=O)N[C@@H](CC(N)=O)C(=O)N[C@H](CO)C(=O)N[C@@H](CC(N)=O)C(=O)N1 | inactive | – | –
CCCCCCCCCCCCNC(=O)[C@H](CC(=O)N[C@H](CO)C(=O)N[C@H](Cc1ccc(O)cc1)C(=O)O)NC(=O)[C@H](CC(N)=O)NC(=O)[C@H](CO)NC(=O)[C@H](CC(N)=O)NC(=O)CNC(=O)[C@H](N)CC(N)=O | inactive | – | –
CCCCCCCCCCCCNC(=O)[C@H](CC(=O)N[C@H](CO)C(=O)N[C@H](Cc1ccc(O)cc1)C(=O)N[C@H](CC(N)=O)C(=O)O)NC(=O)[C@H](CC(N)=O)NC(=O)[C@H](CO)NC(=O)[C@H](CC(N)=O)NC(=O)CN | inactive | – | –
CCCCCCCCCCCCCCCCNC(=O)[C@H]1CC(=O)N[C@H](CO)C(=O)N[C@H](Cc2ccc(O)cc2)C(=O)N[C@H](CC(N)=O)C(=O)NCC(=O)N[C@@H](CC(N)=O)C(=O)N[C@@H](CO)C(=O)N[C@@H](CC(N)=O)C(=O)N1 | inactive | – | –
CCCCCCCCNC(=O)[C@H]1CC(=O)N[C@H](CO)C(=O)N[C@H](Cc2ccc(O)cc2)C(=O)N[C@H](CC(N)=O)C(=O)NCC(=O)N[C@@H](CC(N)=O)C(=O)N[C@@H](CO)C(=O)N[C@@H](CC(N)=O)C(=O)N1 | inactive | – | –
CCCCCCCCNC(=O)[C@@H]1CC(=O)N[C@H](CO)C(=O)N[C@H](Cc2ccc(O)cc2)C(=O)N[C@H](CC(N)=O)C(=O)NCC(=O)N[C@@H](CC(N)=O)C(=O)N[C@@H](CO)C(=O)N[C@@H](CC(N)=O)C(=O)N1 | inactive | – | –
CCCCCCCCCCCCNC(=O)[C@@H]1CC(=O)N[C@H](CO)C(=O)N[C@H](Cc2ccc(O)cc2)C(=O)N[C@H](CC(N)=O)C(=O)NCC(=O)N[C@@H](CC(N)=O)C(=O)N[C@H](CO)C(=O)N[C@H](CC(N)=O)C(=O)N1 | inactive | – | –
CCCCCCCCCCCCNC(=O)[C@@H]1CC(=O)N[C@H](CO)C(=O)N[C@H](Cc2ccc(O)cc2)C(=O)N[C@H](CC(N)=O)C(=O)NCC(=O)N[C@@H](CC(N)=O)C(=O)N[C@@H](CO)C(=O)N[C@H](CC(N)=O)C(=O)N1 | inactive | – | –
C[C@@H]1[C@H](O)[C@@H](C)/C=C/C=C/C=C/C=C/C=C/C=C/C=C/[C@H](O[C@@H]2O[C@H](C)[C@@H](O)[C@H](N)[C@@H]2O)C[C@@H]2O[C@](O)(C[C@@H](O)C[C@@H](O)[C@H](O)CC[C@@H](O)C[C@@H](O)CC(=O)O[C@H]1C)C[C@H](O)[C@H]2C(=O)O [AMPHOTERICIN B] | – | 1 (≈ 1.08 µM) | –
CCCCCCCCCCCCNC(=O)[C@@H]1CC(=O)N[C@H](CO)C(=O)N[C@H](Cc2ccc(O)cc2)C(=O)N[C@H](CC(N)=O)C(=O)NCC(=O)N[C@H](CC(N)=O)C(=O)N[C@H](CO)C(=O)N[C@@H](CC(N)=O)C(=O)N1 | inactive | – | –
CCCCCCCCCCCCCCCCNC(=O)[C@@H]1CC(=O)N[C@H](CO)C(=O)N[C@H](Cc2ccc(O)cc2)C(=O)N[C@H](CC(N)=O)C(=O)NCC(=O)N[C@@H](CC(N)=O)C(=O)N[C@@H](CO)C(=O)N[C@@H](CC(N)=O)C(=O)N1 | inactive | – | –
CCCCCCCCCCCCNC(=O)[C@H]1CC(=O)N[C@H](CO)C(=O)N[C@H](Cc2ccc(O)cc2)C(=O)N[C@H](CC(N)=O)C(=O)NCC(=O)N[C@@H](CC(N)=O)C(=O)N[C@@H](CO)C(=O)N[C@H](CC(N)=O)C(=O)N1 | inactive | > 400 | 200 (≈ 196 µM)
CCCCCCCCCCCCNC(=O)[C@H](CC(=O)N[C@H](CO)C(=O)O)NC(=O)[C@H](CC(N)=O)NC(=O)[C@H](CO)NC(=O)[C@H](CC(N)=O)NC(=O)CNC(=O)[C@@H](CC(N)=O)NC(=O)[C@H](N)Cc1ccc(O)cc1 | inactive | – | –
CCCCCCCCCCCCNC(=O)[C@H]1CC(=O)N[C@H](CO)C(=O)N[C@H](Cc2ccc(O)cc2)C(=O)N[C@H](CC(N)=O)C(=O)NCC(=O)N[C@H](CC(N)=O)C(=O)N[C@H](CO)C(=O)N[C@@H](CC(N)=O)C(=O)N1 | inactive | 100 (≈ 98.1 µM) | 200 (≈ 196 µM)
CCCCCCCCCCCCNC(=O)[C@@H]1CC(=O)N[C@H](CO)C(=O)N[C@H](Cc2ccc(O)cc2)C(=O)N[C@H](CC(N)=O)C(=O)NCC(=O)N[C@H](CC(N)=O)C(=O)N[C@@H](CO)C(=O)N[C@H](CC(N)=O)C(=O)N1 | inactive | – | –
CCCCCCCCCCCCNC(=O)[C@H](CC(=O)N[C@H](CO)C(=O)N[C@H](Cc1ccc(O)cc1)C(=O)N[C@H](CC(N)=O)C(=O)NCC(=O)N[C@@H](CC(N)=O)C(=O)O)NC(=O)[C@H](CC(N)=O)NC(=O)[C@@H](N)CO | inactive | – | –
CCCCCCCCCCCCNC(=O)[C@H]1CC(=O)N[C@H](CO)C(=O)N[C@H](Cc2ccc(O)cc2)C(=O)N[C@H](CC(N)=O)C(=O)NCC(=O)N[C@H](CC(N)=O)C(=O)N[C@@H](CO)C(=O)N[C@@H](CC(N)=O)C(=O)N1 | inactive | – | –
CCCCCCCCCCCCNC(=O)[C@H]1CC(=O)N[C@H](CO)C(=O)N[C@H](Cc2ccc(O)cc2)C(=O)N[C@H](CC(N)=O)C(=O)NCC(=O)N[C@@H](CC(N)=O)C(=O)N[C@@H](CO)C(=O)N[C@@H](CC(N)=O)C(=O)N1 | inactive | 50 (≈ 49.1 µM) | 50 (≈ 49.1 µM)
CCCCCCCCCCCCNC(=O)[C@H](CC(=O)N[C@H](CO)C(=O)N[C@H](Cc1ccc(O)cc1)C(=O)N[C@H](CC(N)=O)C(=O)NCC(=O)O)NC(=O)[C@H](CC(N)=O)NC(=O)[C@H](CO)NC(=O)[C@@H](N)CC(N)=O | inactive | – | –
CCCCCCCCCCCCNC(=O)[C@H]1CC(=O)N[C@H](CO)C(=O)N[C@H](Cc2ccc(O)cc2)C(=O)N[C@H](CC(N)=O)C(=O)NCC(=O)N[C@@H](CC(N)=O)C(=O)N[C@H](CO)C(=O)N[C@H](CC(N)=O)C(=O)N1 | inactive | 400 (≈ 392 µM) | 200 (≈ 196 µM)
CCCCCCCCCCCCNC(=O)[C@@H]1CC(=O)N[C@H](CO)C(=O)N[C@H](Cc2ccc(O)cc2)C(=O)N[C@H](CC(N)=O)C(=O)NCC(=O)N[C@H](CC(N)=O)C(=O)N[C@@H](CO)C(=O)N[C@@H](CC(N)=O)C(=O)N1 | inactive | – | –
CCCCCCCCCCCCNC(=O)[C@H]1CC(=O)N[C@H](CO)C(=O)N[C@H](Cc2ccc(O)cc2)C(=O)N[C@H](CC(N)=O)C(=O)NCC(=O)N[C@H](CC(N)=O)C(=O)N[C@@H](CO)C(=O)N[C@H](CC(N)=O)C(=O)N1 | inactive | 400 (≈ 392 µM) | 200 (≈ 196 µM)
CCCCCCCCCCCCNC(=O)[C@@H]1CC(=O)N[C@H](CO)C(=O)N[C@H](Cc2ccc(O)cc2)C(=O)N[C@H](CC(N)=O)C(=O)NCC(=O)N[C@@H](CC(N)=O)C(=O)N[C@@H](CO)C(=O)N[C@@H](CC(N)=O)C(=O)N1 | inactive | 25 (≈ 24.5 µM) | 50 (≈ 49.1 µM)
CCCCCCCCCCCCNC(=O)[C@@H]1CC(=O)N[C@H](CO)C(=O)N[C@H](Cc2ccc(O)cc2)C(=O)N[C@H](CC(N)=O)C(=O)NCC(=O)N[C@H](CC(N)=O)C(=O)N[C@H](CO)C(=O)N[C@H](CC(N)=O)C(=O)N1 | inactive | > 400 | 200 (≈ 196 µM)
CCCCCCCCCCCCNC(=O)[C@@H]1CC(=O)N[C@H](CO)C(=O)N[C@H](Cc2ccc(O)cc2)C(=O)N[C@H](CC(N)=O)C(=O)NCC(=O)N[C@@H](CC(N)=O)C(=O)N[C@H](CO)C(=O)N[C@@H](CC(N)=O)C(=O)N1 | inactive | – | –
CCCCCCCCCCCCNC(=O)[C@H]1CC(=O)N[C@H](CO)C(=O)N[C@H](Cc2ccc(O)cc2)C(=O)N[C@H](CC(N)=O)C(=O)NCC(=O)N[C@H](CC(N)=O)C(=O)N[C@H](CO)C(=O)N[C@H](CC(N)=O)C(=O)N1 | inactive | 100 (≈ 98.1 µM) | 200 (≈ 196 µM)

Source: ChEMBL document CHEMBL3600309, “Structure activity relationship study of burkholdine analogues toward simple antifungal agents” (2015)
